From article PMC4306959 (Scientific Reports, 2015)

Experiments:
[1] = tested on: JNK2; settings: cited from earlier work
[2] = tested on: JNK3; settings: cited from earlier work
[3] = target: JNK3α1L144I (Homo sapiens, UniProt P53779, L144I); test: HTRF enzyme inhibition assay, JNK3 L144I mutant; type: biochemical; settings: read-out: Km value of ATP for JNK3 L144I
Outline: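 Human JNK3 39–402 L144I, made by PCR mutagenesis and expressed like WT, activated for 2 h at 30°C with MKK4/MKK7 (100 nM each) in HEPES pH 7.5, MgCl2, DTT, 200 μM ATP; activation checked by MS and Western. HTRF at 0.75 nM enzyme, 0.5 μM biotinylated FL-ATF-2, 1.25 μM ATP, 1 h. Top concentration 10,000 nM.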

JNK3α1L144I, sequence (P53779 39-402 L144I): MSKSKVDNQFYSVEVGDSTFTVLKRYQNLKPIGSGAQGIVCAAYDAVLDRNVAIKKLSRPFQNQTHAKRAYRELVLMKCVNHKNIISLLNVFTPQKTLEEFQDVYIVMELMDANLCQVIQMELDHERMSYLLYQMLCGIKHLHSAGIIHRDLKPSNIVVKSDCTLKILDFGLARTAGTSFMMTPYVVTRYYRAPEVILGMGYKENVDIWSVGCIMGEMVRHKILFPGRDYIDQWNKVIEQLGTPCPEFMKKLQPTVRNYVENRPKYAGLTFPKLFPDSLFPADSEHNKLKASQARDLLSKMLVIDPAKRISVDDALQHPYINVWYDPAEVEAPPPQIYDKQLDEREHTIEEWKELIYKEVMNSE

Row | Km [3] [µM] | SMILES | Selectivity for JNK2 compared to JNK1 [1] [fold] | Selectivity for JNK3 compared to JNK1 [2] [fold]
1 | – | Cn1c(NC[C@@H](N)Cc2ccccc2)nc(-c2ccncc2)c(-c2ccc3ccccc3c2)c1=O [AMG-548] | 294 | 188
2 | 2.9 | Nc1ncnc2c1ncn2[C@@H]1O[C@H](COP(=O)(O)OP(=O)(O)OP(=O)(O)O)[C@@H](O)[C@H]1O [ATP] | – | –
